According to ChEMBL document CHEMBL3124806, “Imidazopyridine-fused [1,3]-diazepinones: synthesis and antiproliferative activity” (Eur J Med Chem, 2014):

Columns and labels:
Type in all cases: functional
SK-MEL-5 = experiment: Cytotoxicity against human SK-MEL-5 cells assessed as cell growth at 10 uM after 48 hrs by SRB assay relative to untreated control; conditions: SK-MEL-5, 48 h, read-out: Activity
Procedure, shortened: (§1)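 NCI-60 single-dose screen. Compounds were added to the cultures at 10 μM and incubated for 48 h. The end point was sulforhodamine B protein staining read spectrophotometrically. Growth is reported as percent of untreated control cells.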

MDA-MB-231 = experiment: Cytotoxicity against human MDA-MB-231 cells assessed as cell growth at 10 uM after 48 hrs by SRB assay relative to untreated control; conditions: MDA-MB-231, 48 h, read-out: Activity
Procedure, shortened: (§2)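 NCI-60 one-dose screen: each agent added at 10 µM, cultures incubated 48 h. Endpoint by sulforhodamine B protein-binding dye read spectrophotometrically; growth expressed as percent of untreated control cells.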

[1] = Cytotoxicity against human OVCAR5 cells assessed as cell growth at 10 uM after 48 hrs by SRB assay relative to untreated control; conditions: OVCAR-5, 48 h, read-out: Activity; procedure, shortened: as §2
MDA-MB-435 = experiment: Cytotoxicity against human MDA-MB-435 cells assessed as cell growth at 10 uM after 48 hrs by SRB assay relative to untreated control; conditions: MDA-MB-435, 48 h, read-out: Activity; procedure, shortened: as §2
OVCAR-8 = experiment: Cytotoxicity against human OVCAR8 cells assessed as cell growth at 10 uM after 48 hrs by SRB assay relative to untreated control; conditions: OVCAR-8, 48 h, read-out: Activity; procedure, shortened: as §2
CCRF-CEM = experiment: Cytotoxicity against human CCRF-CEM cells assessed as cell growth at 10 uM after 48 hrs by SRB assay relative to untreated control; conditions: read-out: Activity
Procedure, shortened: (§3)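 NCI-60 panel screen at a single concentration of 10 μM with 48 h incubation. Cell density measured by sulforhodamine B protein-binding dye and read spectrophotometrically. Growth expressed as percent of untreated control cells.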

MCF7 = experiment: Cytotoxicity against human MCF7 cells assessed as cell growth at 10 uM after 48 hrs by SRB assay relative to untreated control; conditions: MCF7, 48 h, read-out: Activity; procedure, shortened: as §3
SNB-19 = experiment: Cytotoxicity against human SNB19 cells assessed as cell growth at 10 uM after 48 hrs by SRB assay relative to untreated control; conditions: SNB-19, 48 h, read-out: Activity; procedure, shortened: as §1
SN12C = experiment: Cytotoxicity against human SN12C cells assessed as cell growth at 10 uM after 48 hrs by SRB assay relative to untreated control; conditions: read-out: Activity; procedure, shortened: as §1
SK-MEL-2 = experiment: Cytotoxicity against human SK-MEL-2 cells assessed as cell growth at 10 uM after 48 hrs by SRB assay relative to untreated control; conditions: SK-MEL-2, 48 h, read-out: Activity; procedure, shortened: as §2
NCI-H522 = experiment: Cytotoxicity against human NCI-H522 cells assessed as cell growth at 10 uM after 48 hrs by SRB assay relative to untreated control; conditions: NCI-H522, 48 h, read-out: Activity; procedure, shortened: as §2
HCC 2998 = experiment: Cytotoxicity against human HCC2998 cells assessed as cell growth at 10 uM after 48 hrs by SRB assay relative to untreated control; conditions: HCC 2998, 48 h, read-out: Activity; procedure, shortened: as §3
MDA-MB-468 = experiment: Cytotoxicity against human MDA-MB-468 cells assessed as cell growth at 10 uM after 48 hrs by SRB assay relative to untreated control; conditions: MDA-MB-468, 48 h, read-out: Activity; procedure, shortened: as §2
IGROV-1 = experiment: Cytotoxicity against human IGROV1 cells assessed as cell growth at 10 uM after 48 hrs by SRB assay relative to untreated control; conditions: IGROV-1, 48 h, read-out: Activity; procedure, shortened: as §3
ACHN = experiment: Cytotoxicity against human ACHN cells assessed as cell growth at 10 uM after 48 hrs by SRB assay relative to untreated control; conditions: read-out: Activity; procedure, shortened: as §3
TK-10 = experiment: Cytotoxicity against human TK10 cells assessed as cell growth at 10 uM after 48 hrs by SRB assay relative to untreated control; conditions: TK-10, 48 h, read-out: Activity; procedure, shortened: as §1
[2] = Cytotoxicity against human UO31 cells assessed as cell growth at 10 uM after 48 hrs by SRB assay relative to untreated control; conditions: UO-31, 48 h, read-out: Activity; procedure, shortened: as §1
CAKI-1 = experiment: Cytotoxicity against human Caki1 cells assessed as cell growth at 10 uM after 48 hrs by SRB assay relative to untreated control; conditions: CAKI-1, 48 h, read-out: Activity; procedure, shortened: as §3
HT-29 = experiment: Cytotoxicity against human HT-29 cells assessed as cell growth at 10 uM after 48 hrs by SRB assay relative to untreated control; conditions: HT-29, 48 h, read-out: Activity; procedure, shortened: as §3
A549 = experiment: Cytotoxicity against human A549 cells assessed as cell growth at 10 uM after 48 hrs by SRB assay relative to untreated control; conditions: A549, 48 h, read-out: Activity; procedure, shortened: as §3
SF-539 = experiment: Cytotoxicity against human SF539 cells assessed as cell growth at 10 uM after 48 hrs by SRB assay relative to untreated control; conditions: SF-539, 48 h, read-out: Activity; procedure, shortened: as §2
SK-MEL-28 = experiment: Cytotoxicity against human SK-MEL-28 cells assessed as cell growth at 10 uM after 48 hrs by SRB assay relative to untreated control; conditions: SK-MEL-28, 48 h, read-out: Activity; procedure, shortened: as §1
NCI-H226 = experiment: Cytotoxicity against human NCI-H226 cells assessed as cell growth at 10 uM after 48 hrs by SRB assay relative to untreated control; conditions: NCI-H226, 48 h, read-out: Activity; procedure, shortened: as §2
RPMI-8226 = experiment: Cytotoxicity against human RPMI8226 cells assessed as cell growth at 10 uM after 48 hrs by SRB assay relative to untreated control; conditions: RPMI-8226, 48 h, read-out: Activity; procedure, shortened: as §2
M14 = experiment: Cytotoxicity against human M14 cells assessed as cell growth at 10 uM after 48 hrs by SRB assay relative to untreated control; conditions: M14, 48 h, read-out: Activity; procedure, shortened: as §3
NCI-H460 = experiment: Cytotoxicity against human NCI-H460 cells assessed as cell growth at 10 uM after 48 hrs by SRB assay relative to untreated control; conditions: NCI-H460, 48 h, read-out: Activity; procedure, shortened: as §2
HL-60(TB) = experiment: Cytotoxicity against human HL-60(TB) cells assessed as cell growth at 10 uM after 48 hrs by SRB assay relative to untreated control; conditions: HL-60, 48 h, read-out: Activity
Procedure, shortened: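 NCI-60 human tumour cell line panel; a single 10 µM concentration was added to the cultures and incubated 48 h. Endpoint was sulforhodamine B protein-binding dye read spectrophotometrically, with growth reported as percent of untreated control cells.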

SMILES | growth at 10 µM (SK-MEL-5) | growth at 10 µM (MDA-MB-231) | growth at 10 µM [1] | growth at 10 µM (MDA-MB-435) | growth at 10 µM (OVCAR-8) | growth at 10 µM (CCRF-CEM) | growth at 10 µM (MCF7) | growth at 10 µM (SNB-19) | growth at 10 µM (SN12C) | growth at 10 µM (SK-MEL-2) | growth at 10 µM (NCI-H522) | growth at 10 µM (HCC 2998) | growth at 10 µM (MDA-MB-468) | growth at 10 µM (IGROV-1) | growth at 10 µM (ACHN) | growth at 10 µM (TK-10) | growth at 10 µM [2] | growth at 10 µM (CAKI-1) | growth at 10 µM (HT-29) | growth at 10 µM (A549) | further results
O=C1c2c(nc3ccccn23)NC(=O)N2CCC[C@@H]12 | 99.5% | 118% | 101% | 94.9% | 94.2% | 102% | 99.9% | 104% | 106% | 107% | 106% | 105% | 93.5% | 109% | 101% | 99.6% | 95.1% | 97.9% | 106% | 98% | growth at 10 µM (SF-539): 91.7%; growth at 10 µM (SK-MEL-28): 106%; growth at 10 µM (NCI-H226): 100%; growth at 10 µM (RPMI-8226): 103%; growth at 10 µM (M14): 94.8%; growth at 10 µM (NCI-H460): 105%
Cc1ccc(C2=Nc3nc4ccccn4c3C(=O)[C@H](Cc3ccccc3)N2)cc1 | 86.5% | 93.7% | 99.2% | 46.8% | 92.9% | 103% | 76.2% | 96.4% | 104% | 105% | 98.1% | 106% | 84.5% | 89.1% | 92.1% | 135% | 77% | 76.8% | 114% | 94.9% | growth at 10 µM (HL-60(TB)): 116%; growth at 10 µM (SF-539): 98.8%; growth at 10 µM (SK-MEL-28): 109%; growth at 10 µM (NCI-H226): 88.2%; growth at 10 µM (RPMI-8226): 107%; growth at 10 µM (M14): 97.7%; growth at 10 µM (NCI-H460): 103%
O=C1c2c(nc3ccccn23)N=C(c2ccccc2)N2CCC[C@@H]12 | 94.7% | 94.6% | 94.2% | 101% | 98.7% | 104% | 93% | 103% | 99.6% | 114% | 127% | 94.7% | 101% | 114% | 97.9% | 124% | 88.7% | 95.4% | 114% | 96.3% | growth at 10 µM (HL-60(TB)): 129%; growth at 10 µM (SF-539): 89.8%; growth at 10 µM (SK-MEL-28): 108%; growth at 10 µM (NCI-H226): 94.9%; growth at 10 µM (RPMI-8226): 96.5%; growth at 10 µM (M14): 96.5%; growth at 10 µM (NCI-H460): 103%
